Here are results for 15 compounds from ChEMBL document CHEMBL1153749, “Flavonoids from the heartwood of the Thai medicinal plant Dalbergia parviflora and their effects on estrogenic-responsive human breast cancer cells” (2009).

What all share (assay type): functional
Test [1] deals with T47D. The test is described as follows: Estrogenic activity in human T47D cells assessed as drug level causing stimulation of cell proliferation equivalent to 10 pM estradiol after 96 hrs by alamar blue assay. The essentials: (§1)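 Cells seeded at 10^4 per well in phenol red-free RPMI with 5% DCC-treated FBS. Compounds added in DMSO (vehicle control 1% DMSO) for 96 h at 37 °C, 5% CO2, with serial estradiol dilutions run alongside. Alamar Blue for 3 h, fluorescence ex 530/em 590 nm. Estradiol-equivalent concentration fitted by linear regression from at least five concentrations in quadruplicate.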
A general note: Resazurin is reduced to fluorescent resorufin, in cell work by metabolically active cells.

The test system of test [2] is MCF7. Description: Estrogenic activity in human MCF7 cells assessed as drug level causing stimulation of cell proliferation equivalent to 100 pM estradiol after 96 hrs by alamar blue assay. The method in brief:
as §1

Test [3] relates to T47D. The test is described as follows: Estrogenic activity in human T47D cells assessed as drug level causing stimulation of cell proliferation equivalent to 100 pM estradiol after 96 hrs by alamar blue assay. The essentials:
as §1

Test [4] has as its system MCF7. The test is described as follows: Estrogenic activity in human MCF7 cells assessed as drug level causing stimulation of cell proliferation equivalent to 10 pM estradiol after 96 hrs by alamar blue assay. The method in brief:
as §1

Test [5] concerns MCF7. The test is described as follows: Estrogenic activity in luciferase transfected human MCF7 cells assessed as drug level causing stimulation of cell proliferation equivalent to 10 pM estradiol by luciferase reporter gene assay. The essentials:
(§2)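 Reporter assay in MCF-7 or T47D cells transiently transfected with luciferase. Compounds tested from 0.01 to 10 µM. Luciferase induction is expressed as the compound concentration equivalent to the 10 or 100 pM estradiol response. Values come from linear regression over at least five concentrations in quadruplicate.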

In test [6] the test system is MCF7. The test is described as follows: Estrogenic activity in luciferase transfected human MCF7 cells assessed as drug level causing stimulation of cell proliferation equivalent to 100 pM estradiol by luciferase reporter gene assay. The essentials:
as §2
(In general: In a reporter assay the amount or activity of a reporter protein is the signal.)

Test [7] concerns T47D. Description: Estrogenic activity in luciferase transfected human T47D cells assessed as drug level causing stimulation of cell proliferation equivalent to 10 pM estradiol by luciferase reporter gene assay. The method in brief: as §2
In test [8] the test system is T47D. Description: Estrogenic activity in luciferase transfected human T47D cells assessed as drug level causing stimulation of cell proliferation equivalent to 100 pM estradiol by luciferase reporter gene assay. The method in brief:
as §2

Active and inactive are the calls of the source. The calls are words filed in the database; no cut-off is given here.

For `COc1cc(O)c(-c2coc3cc(O)ccc3c2=O)cc1O` [KHRINONE A], the Activity with T47D [1], in the test with MCF7 [2], in the test with T47D [3], with MCF7 [4], in the test with MCF7 [5] and in the test with MCF7 [6] was greater than 100 µM throughout. In addition, the Activity came out at 5.6 µM with T47D [7] and 8.4 µM with T47D [8].

Take `COc1ccc(-c2coc3cc(O)cc(O)c3c2=O)cc1` [BIOCHANIN]: the Activity was 0.3 µM in the test with T47D [1]; 3.8 µM with MCF7 [2]; 0.5 µM with T47D [3]; 0.3 µM in the test with MCF7 [4]; greater than 100 µM in the test on MCF7 [5]; greater than 100 µM in the test with MCF7 [6]. Also, the Activity in the test on T47D [7] and in the test with T47D [8] was 0.01 µM in each case.

In the case of `COc1ccc([C@@H]2COc3cc(O)ccc3C2)c(OC)c1O`, the Activity was 0.4 µM in the test with T47D [1]; greater than 100 µM in the test with MCF7 [2]; 6.4 µM in the test on T47D [3]; greater than 100 µM with MCF7 [4]; 0.9 µM with MCF7 [5]; 7.8 µM in the test with MCF7 [6]. Further, the values for the Activity with T47D [7] and in the test on T47D [8] were 6.3 µM and greater than 100 µM, respectively.

As for `COc1ccc(-c2coc3cc(O)cc(O)c3c2=O)c(OC)c1O` [KHRINONE C], the Activity in the test on T47D [1] was 0.2 µM; with MCF7 [2] it was 93.3 µM; in the test on T47D [3], 8.6 µM; with MCF7 [4], 4.5 µM; in the test on MCF7 [5], greater than 100 µM; in the test on MCF7 [6] it was greater than 100 µM. For the same compound, the figures for the Activity with T47D [7] and in the test with T47D [8] were 0.2 µM and 2 µM, respectively.

Regarding `O=C1C[C@@H](c2ccccc2)Oc2cc(O)cc(O)c21` [PINOCEMBRIN], the Activity is 7.6 µM with T47D [1]; greater than 100 µM with MCF7 [2]; greater than 100 µM in the test on T47D [3]; 17 µM with MCF7 [4]; greater than 100 µM in the test on MCF7 [5]; greater than 100 µM in the test with MCF7 [6]. The Activity with T47D [7] and with T47D [8] was greater than 100 µM each time.

For the compound `COc1ccc(C2COc3cc(O)ccc3C2=O)c(O)c1` (stereo not given), the Activity was 1.5 µM in the test on T47D [1]; 45.3 µM in the test on MCF7 [2]; 33.7 µM with T47D [3]; 5.7 µM with MCF7 [4]; greater than 100 µM with MCF7 [5]; greater than 100 µM in the test on MCF7 [6]. The Activity was 7.3 µM in the test with T47D [7] and greater than 100 µM with T47D [8].

Turning to `COc1ccc(-c2coc3cc(O)cc(O)c3c2=O)cc1O` [PRATENSEIN], the Activity with T47D [1] is 6.4 µM; in the test with MCF7 [2], 50.4 µM; in the test on T47D [3], greater than 100 µM; in the test on MCF7 [4], 4.5 µM; with MCF7 [5] it was greater than 100 µM; with MCF7 [6] it was greater than 100 µM. The Activity in the test with T47D [7] and in the test with T47D [8] was greater than 100 µM each time.

`COc1ccc(-c2coc3cc(O)ccc3c2=O)cc1` [FORMONONETIN]: the Activity was 0.03 µM with T47D [1]; greater than 100 µM in the test with MCF7 [2]; greater than 100 µM with T47D [3]; greater than 100 µM in the test on MCF7 [4]; 0.01 µM with MCF7 [5]; 0.01 µM in the test on MCF7 [6]. The Activity in the test on T47D [7] and with T47D [8] was 0.01 µM each time.

Turning to `COc1cc(O)ccc1-c1coc2cc(O)cc(O)c2c1=O` [THERALIN], the Activity is 1.7 µM with T47D [1]; greater than 100 µM in the test with MCF7 [2]; greater than 100 µM in the test with T47D [3]; 0.6 µM in the test with MCF7 [4]; 0.01 µM in the test with MCF7 [5]; 0.4 µM in the test on MCF7 [6]. Further, the Activity with T47D [7] and in the test on T47D [8] was greater than 100 µM in each case.

On to `O=C1C[C@@H](c2ccc(O)cc2)Oc2cc(O)cc(O)c21` [NARINGENIN], for which the Activity in the test with T47D [1] was determined as 0.09 µM; in the test with MCF7 [2], 0.7 µM; in the test with T47D [3], 1.6 µM; in the test on MCF7 [4], 0.2 µM; in the test on MCF7 [5] it was 1.7 µM; in the test on MCF7 [6] it was 2.6 µM. Besides, the Activity in the test on T47D [7] was determined as 0.01 µM; in the test with T47D [8], 5.8 µM.

On to `COc1ccc(-c2coc3cc(O)ccc3c2=O)c(OC)c1O` [KHRINONE E], for which the Activity in the test on T47D [1] was greater than 100 µM; in the test with MCF7 [2] it was greater than 100 µM; in the test on T47D [3], greater than 100 µM; with MCF7 [4], 4.7 µM; in the test with MCF7 [5] it was 5.9 µM; with MCF7 [6], greater than 100 µM. Also, the Activity in the test on T47D [7] and with T47D [8] was greater than 100 µM in each case.

As for `COc1ccc(C2COc3c(ccc(O)c3O)C2)c(OC)c1O` (stereo not given), the outcome in the test with T47D [1], with MCF7 [2], in the test on T47D [3], in the test with MCF7 [4], in the test with MCF7 [5] and with MCF7 [6] was inactive. Further, the outcome in the test with T47D [7] and with T47D [8] was inactive.

For the compound `COc1ccc(C2COc3cc(O)ccc3C2=O)cc1O` (stereo not given), the Activity in the test on T47D [1] was greater than 100 µM; in the test with MCF7 [2] it was greater than 100 µM; in the test on T47D [3], greater than 100 µM; with MCF7 [4], 24.5 µM; with MCF7 [5], greater than 100 µM; with MCF7 [6], greater than 100 µM. For the same compound, the Activity in the test on T47D [7] was 6 µM; with T47D [8], greater than 100 µM.

In the case of `COc1cc2c(cc1-c1coc3cc(O)cc(O)c3c1=O)OCO2` [KHRINONE D], the Activity was 0.01 µM with T47D [1]; 4.2 µM in the test with MCF7 [2]; greater than 100 µM in the test with T47D [3]; 1.8 µM with MCF7 [4]; 0.01 µM in the test with MCF7 [5]; 0.6 µM in the test with MCF7 [6]. For the same compound, the Activity is 5.3 µM in the test with T47D [7] and greater than 100 µM in the test on T47D [8].

Regarding `COC1=CC(=O)C(c2coc3cc(O)ccc3c2=O)=CC1=O` [BOWDICHIONE], the Activity was greater than 100 µM in the test on T47D [1]; 1.4 µM in the test on MCF7 [2]; greater than 100 µM with T47D [3]; 0.01 µM in the test with MCF7 [4]; 0.7 µM with MCF7 [5]; 0.9 µM in the test with MCF7 [6]. Also, the Activity in the test with T47D [7] and in the test on T47D [8] was greater than 100 µM throughout.
